We go through 23 compounds from ChEMBL document CHEMBL2157917, “Targeting conserved water molecules: design of 4-aryl-5-cyanopyrrolo[2,3-d]pyrimidine Hsp90 inhibitors using fragment-based screening and structure-based optimization” (Bioorg Med Chem, 2012).

Several values for one entry are separate records, joined by “and”; a condition that tells them apart may be missing. Equal entries are not always repeated. Some results are limits rather than exact numbers.

Data set [1] addresses Heat shock protein HSP 90-beta (Homo sapiens, UniProt P08238). Kind of data set: Inhibition of fluorescently labeled VER51001 binding to full length human HSP90beta after 30 mins by fluorescence polarization assay. Background: Fluorescence polarisation rises when a labelled molecule tumbles more slowly, as on binding a larger partner.
For a further data set, the system named is BT-474. Kind of data set: Antiproliferative activity against human BT474 cells after 4 days by SRB method. The settings on record: BT-474, 96 h. It counts as functional. Background: Sulforhodamine B stains cellular protein and so reports cell mass.
In another data set the test system is MDA-MB-468. Kind of data set: Antiproliferative activity against human MDA-MB-468 cells after 4 days by SRB method. It counts as functional. The note with it: MDA-MB-468, 96 h.
Another data set has as its system HCT-116. Kind of data set: Antiproliferative activity against human HCT116 cells after 4 days by SRB method. It counts as functional. The settings on record: HCT-116, 96 h.
The test system of data set [2] is UGT. Kind of data set: Intrinsic clearance in human liver microsomes assessed as UGT-mediated glucuronidation after 30 mins by LC-MS/MS analysis. It counts as ADME, Microsome. The settings on record: read-out: CLH.
Data set [3] concerns the target T1, Voltage-gated inwardly rectifying potassium channel KCNH2 (Homo sapiens, UniProt Q12809). Kind of data set: Displacement of [3H]-dofetilide from human ERG.
Data set [4] can be described thus: Tmax in Balb-C mouse plasma at 5 mg/kg, po. It counts as ADME, organism-based. Details: dose 5 mg/kg, route oral.
Data set [5] in a line: Ratio of drug level in kidney to plasma of Balb-C mouse at 5 mg/kg, po. It counts as ADME, organism-based. Details: dose 5 mg/kg, route oral.
A short description of data set [6]: Tmax in Balb-C mouse kidney at 5 mg/kg, po. It counts as ADME, organism-based. Details: dose 5 mg/kg, route oral.
Data set [7] can be described thus: Cmax in Balb-C mouse kidney at 5 mg/kg, po. Details: dose 5 mg/kg, route oral. It counts as ADME, organism-based.
Data set [8] relates to UGT. Kind of data set: Intrinsic clearance in human liver microsomes assessed as UGT-mediated glucuronidation extraction ratio after 30 mins by LC-MS/MS analysis. It counts as ADME, Microsome. The note with it: read-out: ERH.
Data set [9] can be described thus: AUC (0 to 2 hrs ) in Balb-C mouse kidney at 5 mg/kg, po. Details: time < 2 hr, dose 5 mg/kg, route oral. It counts as ADME, organism-based.
The nature of data set [10]: AUC (0 to 2 hrs ) in Balb-C mouse plasma at 5 mg/kg, po. It counts as ADME, organism-based. Details: time < 2 hr, dose 5 mg/kg, route oral.
Data set [11] can be described thus: Cmax in Balb-C mouse plasma at 5 mg/kg, po. It counts as ADME, organism-based. Details: dose 5 mg/kg, route oral.
For data set [12], the target named is T1, Voltage-gated inwardly rectifying potassium channel KCNH2. Kind of data set: Inhibition of human ERG expressed in HEK293 cells by voltage-clamp method. It counts as cell-based.
Data set [13] can be described thus: Binding affinity to hexa His-tagged HSP90 (9-236 aminoacids) by SPR assay. The method, boiled down: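 NTA chip charged with 0.5 mM Ni2+, then 100 nM His-tagged HSP90 captured to about 1500 RU. Running buffer 10 mM HEPES pH 7.4, 150 mM NaCl, EDTA, 0.05% Tween-20, 1% DMSO. Surface was reloaded for each concentration. Double-referenced sensorgrams were fitted globally to a single-step kinetic model.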
For orientation: In SPR one partner is held on a chip, and binding of the other changes the refractive index at the surface.

Data set [14] in a line: Binding affinity to HSP90 after 30 mins by ITC assay. The method, boiled down:
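Isothermal titration calorimetry at 25 °C with stirring at 1000 rpm. Ligands came from a 20 mM DMSO stock and were run in dialysis buffer with 1% DMSO. Ligand 10 µM in the cell, protein 100–200 µM in the syringe, 8–16 injections at 300 s spacing. One-site fit.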

Chain of Heat shock protein HSP 90-beta (P08238 whole entry): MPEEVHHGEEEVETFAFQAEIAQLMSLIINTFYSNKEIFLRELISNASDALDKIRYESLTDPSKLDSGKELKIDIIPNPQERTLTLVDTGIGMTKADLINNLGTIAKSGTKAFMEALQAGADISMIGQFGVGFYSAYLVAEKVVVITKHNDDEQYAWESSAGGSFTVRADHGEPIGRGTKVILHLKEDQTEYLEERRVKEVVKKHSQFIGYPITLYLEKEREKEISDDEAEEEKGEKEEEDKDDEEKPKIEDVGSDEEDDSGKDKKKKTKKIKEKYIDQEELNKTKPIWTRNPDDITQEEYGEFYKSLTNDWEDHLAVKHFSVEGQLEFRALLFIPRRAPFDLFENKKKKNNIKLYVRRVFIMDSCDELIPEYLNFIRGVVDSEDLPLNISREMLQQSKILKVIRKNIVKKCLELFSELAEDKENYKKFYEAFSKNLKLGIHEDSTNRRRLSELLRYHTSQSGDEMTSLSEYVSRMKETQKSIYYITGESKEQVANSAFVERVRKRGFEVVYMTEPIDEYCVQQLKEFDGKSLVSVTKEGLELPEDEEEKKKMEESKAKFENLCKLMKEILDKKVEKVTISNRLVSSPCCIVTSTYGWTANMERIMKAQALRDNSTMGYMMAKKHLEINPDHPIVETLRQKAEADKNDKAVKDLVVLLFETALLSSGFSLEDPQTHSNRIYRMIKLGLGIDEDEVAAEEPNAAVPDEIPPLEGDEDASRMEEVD
T1 sequence (Q12809 whole entry): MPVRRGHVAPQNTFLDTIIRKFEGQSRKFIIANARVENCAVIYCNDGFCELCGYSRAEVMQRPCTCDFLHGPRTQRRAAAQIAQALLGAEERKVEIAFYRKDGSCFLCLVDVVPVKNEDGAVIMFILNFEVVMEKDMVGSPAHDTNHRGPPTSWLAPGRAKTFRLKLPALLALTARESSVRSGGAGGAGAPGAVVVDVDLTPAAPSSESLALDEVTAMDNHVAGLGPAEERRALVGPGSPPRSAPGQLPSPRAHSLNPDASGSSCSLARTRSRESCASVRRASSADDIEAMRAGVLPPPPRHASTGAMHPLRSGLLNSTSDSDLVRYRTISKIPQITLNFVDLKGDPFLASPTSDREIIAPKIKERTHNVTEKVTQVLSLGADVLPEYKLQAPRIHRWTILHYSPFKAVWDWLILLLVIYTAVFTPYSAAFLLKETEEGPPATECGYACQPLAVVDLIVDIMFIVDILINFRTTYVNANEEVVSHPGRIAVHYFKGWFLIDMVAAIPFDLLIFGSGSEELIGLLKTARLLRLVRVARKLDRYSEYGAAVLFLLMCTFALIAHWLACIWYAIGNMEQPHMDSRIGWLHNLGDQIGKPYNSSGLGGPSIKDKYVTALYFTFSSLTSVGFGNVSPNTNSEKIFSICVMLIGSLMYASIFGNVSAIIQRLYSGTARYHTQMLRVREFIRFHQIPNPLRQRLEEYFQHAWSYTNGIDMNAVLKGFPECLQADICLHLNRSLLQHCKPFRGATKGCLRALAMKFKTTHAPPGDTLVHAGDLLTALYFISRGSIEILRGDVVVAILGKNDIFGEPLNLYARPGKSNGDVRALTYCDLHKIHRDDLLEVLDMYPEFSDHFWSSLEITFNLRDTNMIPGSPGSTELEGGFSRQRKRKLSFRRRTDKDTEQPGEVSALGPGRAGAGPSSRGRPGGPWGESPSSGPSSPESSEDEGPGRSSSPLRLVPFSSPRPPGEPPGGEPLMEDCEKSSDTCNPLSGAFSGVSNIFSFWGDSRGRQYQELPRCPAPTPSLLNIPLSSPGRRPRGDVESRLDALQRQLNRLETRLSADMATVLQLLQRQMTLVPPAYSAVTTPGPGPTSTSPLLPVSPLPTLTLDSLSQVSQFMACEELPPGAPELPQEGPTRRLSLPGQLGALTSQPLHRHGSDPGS

Regarding `CCN(CC)CCOc1nc(-c2cc(OC)c(Cl)cc2Cl)c2c(C#N)c[nH]c2n1`, in data set [1], the affinity corresponds to a Ki of 62 nM. Moreover, growth with BT-474 was halved (GI50) at 2010 nM.
Consider `COc1cc(Cl)c(-c2nc(SCC(=O)N3CCC3)nc3[nH]cc(C#N)c23)cc1OC`, for which the Ki (in general, the equilibrium dissociation constant of an inhibitor or competing ligand from its target) in data set [1] is less than 1 nM. In addition, the GI50 – broadly, the concentration giving 50% growth inhibition – was found to be 35 nM in the data set with MDA-MB-468, 31 nM in the data set on BT-474 and 28 nM in the data set on HCT-116.
The matching figures for `CNC(=O)CSc1nc(-c2cc(OC)c(OC)cc2Cl)c2c(C#N)c[nH]c2n1`: less than 1 nM, 33 nM, 56 nM and 42 nM.
As for `COc1cc(Cl)c(-c2nc(SCC(=O)N(C)C)nc3[nH]cc(C#N)c23)cc1O`, the microsomal CLint with UGT [2] worked out at 73 µL/min/mg. Further, the IC50 in data set [3] and in data set [12] was greater than 30000 nM in each case. Further, the Tmax (commonly the time from dosing to the highest level) in data set [4] turned out to be 15 min; in data set [6] it was 30 min. Moreover, the Kp (usually the ratio of the level in a tissue or fluid to that in plasma or blood) in data set [5] amounted to 2.6. Moreover, the Cmax (commonly the peak of the concentration-time curve) was 31 ng/mL and 72 nM in data set [7]; 25 nM and 11 ng/mL in data set [11]. Besides, the Ki in data set [1] was less than 1 nM. Further, the concentration for 50% growth inhibition (GI50) with MDA-MB-468 was 23 nM; in the data set with BT-474, 20 nM; in the data set on HCT-116 it was 131 nM. Further, in the data set with UGT [8], the hepatic extraction ratio at 0.5 h turned out to be 0.8. Besides, the area under the curve AUC(0-t) (usually the area under the concentration-time curve up to a stated or last time point) at 2 h in data set [9] came out at 41 ng·h/mL; in data set [10] it was 16 ng·h/mL.
Regarding `CCN(CC)CCOc1cc(-c2nc(SCC(=O)NC)nc3[nH]cc(C#N)c23)c(Cl)cc1Cl`, the IC50 (in general, the concentration at which inhibition is half-maximal) in data set [3] amounted to 3140 nM; in data set [12], 17800 nM. Besides, in [1], the Ki turned out to be 8 nM. This compound also had a GI50 with BT-474 of 78 nM.
Take `CCN(CC)CCSc1nc(-c2cc(OC)c(C#N)cc2Cl)c2c(C#N)c[nH]c2n1`: the Ki in data set [1] was less than 1 nM. Growth with BT-474 was halved (GI50) at 80 nM.
The matching figures for `COc1cc(Cl)c(-c2nc(SC(C)C)nc3[nH]cc(C#N)c23)cc1OCCN1CCC(F)(F)C1`: 172 nM and 388 nM.
For `COc1cc(Cl)c(-c2nc(SCC(=O)NC3CC3)nc3[nH]cc(C#N)c23)cc1OC`, in data set [1], the Ki is less than 1 nM. Further, the figures for the GI50 with MDA-MB-468, with BT-474 and in the data set with HCT-116 were 62 nM, 69 nM and 60 nM, respectively.
Turning to `COc1cc(Cl)c(-c2nc(SCC(=O)NC3CC3)nc3[nH]cc(C#N)c23)cc1O`, the inhibition constant (Ki) in data set [1] is less than 1 nM. For the same compound, the GI50 in the data set on MDA-MB-468 was determined as 236 nM; in the data set on BT-474, 102 nM; in the data set on HCT-116, 1160 nM.
Take `CCOc1cc(-c2nc(SCC(=O)NC3CC3)nc3[nH]cc(C#N)c23)c(Cl)cc1OC`: in data set [1], the inhibition constant Ki was less than 1 nM. The GI50 stood at 23 nM in the data set on MDA-MB-468, 25 nM with BT-474 and 20 nM in the data set on HCT-116.
Consider `COc1cc(Cl)c(-c2nc(SCC(=O)NC(C)C)nc3[nH]cc(C#N)c23)cc1O`, for which the Ki in data set [1] stood at 3 nM. Also, the values for the GI50 in the data set with MDA-MB-468, with BT-474 and with HCT-116 were 178 nM, 161 nM and 238 nM, respectively.
For the compound `CCNC(=O)CSc1nc(-c2cc(OC)c(OC)cc2Cl)c2c(C#N)c[nH]c2n1`, the Ki in data set [1] amounted to 2 nM. Besides, the results for the GI50 in the data set on MDA-MB-468, in the data set with BT-474 and with HCT-116 were 59 nM, 141 nM and 42 nM, respectively.
In data set [1], `CCNC(=O)CSc1nc(-c2cc(OCC)c(OC)cc2Cl)c2c(C#N)c[nH]c2n1` showed a Ki of less than 1 nM. For the same compound, the results for the GI50 in the data set on MDA-MB-468, in the data set on BT-474 and in the data set with HCT-116 were 64 nM, 44 nM and 40 nM, respectively.
In the case of `COc1cc(Cl)c(-c2nc(SCC(=O)NC(C)(C)C)nc3[nH]cc(C#N)c23)cc1O`, the Ki in data set [1] is less than 1 nM. Besides, the values for the GI50 in the data set on MDA-MB-468, with BT-474 and in the data set on HCT-116 were 152 nM, 128 nM and 117 nM, respectively.
Regarding `COc1cc(Cl)c(-c2nc(SCC(=O)NC(C)(C)C)nc3[nH]cc(C#N)c23)cc1OC`, in [1], the Ki is less than 1 nM. Also, the GI50 was 84 nM with MDA-MB-468, 121 nM in the data set on BT-474 and 50 nM with HCT-116.
In data set [1], `CCOc1cc(-c2nc(SCC(=O)NC(C)C)nc3[nH]cc(C#N)c23)c(Cl)cc1OC` displayed a Ki of less than 1 nM. Also, the concentration for 50% growth inhibition (GI50) was found to be 77 nM with MDA-MB-468, 84 nM with BT-474 and 65 nM with HCT-116.
In the case of `COc1cc(Cl)c(-c2nc(SCC(=O)NC(C)C)nc3[nH]cc(C#N)c23)cc1OC`, in data set [1], the Ki was less than 1 nM. Besides, the concentration for 50% growth inhibition (GI50) with MDA-MB-468 stood at 102 nM; in the data set on BT-474 it was 81 nM; with HCT-116, 81 nM.
In data set [1], `COc1cc(Cl)c(-c2nc(SCC(=O)NCCF)nc3[nH]cc(C#N)c23)cc1OC` returned a Ki of 5 nM. Further, the GI50 in the data set with MDA-MB-468 worked out at 178 nM; with BT-474, 136 nM; in the data set on HCT-116, 98 nM.
On to `COc1cc(Cl)c(-c2nc(SCC(=O)NCCF)nc3[nH]cc(C#N)c23)cc1O`, for which, in data set [1], the affinity corresponds to a Ki of 2 nM. For the same compound, the GI50 is 183 nM in the data set with MDA-MB-468, 85 nM in the data set with BT-474 and 728 nM with HCT-116.
For the compound `COc1cc(Cl)c(-c2nc(SCC(=O)NCC(F)(F)F)nc3[nH]cc(C#N)c23)cc1OC`, in data set [1], the Ki is less than 1 nM. In addition, the GI50 in the data set with MDA-MB-468 is 124 nM; in the data set with BT-474, 45 nM; in the data set on HCT-116, 153 nM.
For the compound `COc1cc(Cl)c(-c2nc(SCC(=O)N3CCC3)nc3[nH]cc(C#N)c23)cc1O`, the Ki in data set [1] was less than 1 nM. The GI50 amounted to 28 nM with MDA-MB-468, 21 nM in the data set with BT-474 and 172 nM in the data set with HCT-116.
In data set [1], `CSc1nc(-c2ccc(C#N)cc2)c2cc[nH]c2n1` gave a Ki greater than 200000 nM. Moreover, in data set [13], the Kd (commonly a measure of binding affinity in units of concentration) was greater than 100000 nM.
For the compound `CSc1nc(-c2ccc(C)cc2C)c2c(C#N)c[nH]c2n1`, in [14], the Kd stood at 156 nM. This compound also displayed a Ki in data set [1] of 195 nM.
